Measured values from ChEMBL document CHEMBL1212853, “New chloro,fluorobenzylindole derivatives as integrase strand-transfer inhibitors (INSTIs) and their mode of action” (Bioorg Med Chem, 2010).

Key:
[1] = molecular target: T1, Human immunodeficiency virus type 1 integrase (Human immunodeficiency virus 1, UniProt Q7ZJM1)
[2] = molecular target: T1, Human immunodeficiency virus type 1 integrase; remark: listed apart in the source
[3] = system: Human immunodeficiency virus 1; assay: Antiviral activity against HIV1 infected in human MT4 cells assessed as inhibition of virus-induced cytopathic effect; format: functional, organism-based; settings: Human immunodeficiency virus 1, MT4
Summary of the method: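 MT-4/MTT assay: MT-4 cells were infected with 100–300 CCID50 of an HIV-1 IIIB stock, titrated on MT-4 cells, in the presence of fivefold serial compound dilutions. Cell protection from virus-induced cytopathic effect was read spectrophotometrically as MTT reduction to formazan by viable cells. EC50 is the concentration giving 50% protection. Averages ± SD.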

[4] = Selectivity index, ratio of CC50 for human MT4 cells to EC50 for HIV1 cells; format: toxicity, cell-based; settings: read-out: Selectivity Index
Summary of the method: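 MT-4/MTT assay in human MT-4 lymphocytes. Cells were infected with 100–300 CCID50 of HIV-1 strain IIIB, titrated on MT-4 cells, in the presence of fivefold serial compound dilutions. Viability was read spectrophotometrically as MTT reduced to formazan. EC50 is 50% protection against virus-induced cytopathic effect; CC50 was determined in parallel. SI is calculated as CC50/EC50.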

[5] = system: MT4; assay: Cytotoxicity against human MT4 cells by MTT assay; format: cell-based
Summary of the method: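 Run in parallel with the antiviral MT-4/MTT assay, using fivefold serial compound dilutions. Viability was read spectrophotometrically as MTT reduction to formazan by mitochondrial dehydrogenase. CC50 is the concentration reducing MT-4 viability by 50%. Averages ± SD.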

T1 sequence (Q7ZJM1 whole entry): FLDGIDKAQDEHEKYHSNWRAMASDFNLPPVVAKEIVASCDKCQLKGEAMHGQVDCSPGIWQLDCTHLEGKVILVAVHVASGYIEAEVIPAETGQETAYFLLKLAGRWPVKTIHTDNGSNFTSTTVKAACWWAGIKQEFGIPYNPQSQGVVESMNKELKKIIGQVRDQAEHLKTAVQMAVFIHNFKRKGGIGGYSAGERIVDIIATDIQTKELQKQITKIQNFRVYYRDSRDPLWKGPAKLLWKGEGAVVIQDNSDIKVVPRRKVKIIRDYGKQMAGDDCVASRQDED

| SMILES | IC50 [1] [µM] | IC50 [2] [µM] | EC50 [3] [µM] | selectivity ratio [4] | EC50 [5] [µM] |
| --- | --- | --- | --- | --- | --- |
| COc1cccc2c1c(C(=O)/C=C(\O)C(=O)O)cn2Cc1cccc(Cl)c1 | 0.13 | 0.03 | 0.64 | 47 | 30.2 |
| COc1cccc2c1c(C(=O)/C=C(\O)C(=O)O)cn2Cc1cc(F)cc(Cl)c1 | 0.24 | 0.25 | 0.52 | 62 | 32.1 |
| CCOC(=O)/C(O)=C/C(=O)c1cn(Cc2ccc(F)c(Cl)c2)c2cccc(OC)c12 | 0.36 | 0.07 | 1.87 | 26 | 49.3 |
| COc1cccc2c1c(C(=O)/C=C(\O)C(=O)O)cn2Cc1ccc(F)cc1Cl | 0.54 | 0.06 | 4.3 | 11 | 47.2 |
| CCOC(=O)/C(O)=C/C(=O)c1cn(Cc2ccccc2Cl)c2cccc(OC)c12 | 13.1 | 0.73 | 2.51 | 14 | 34.5 |
| COc1cccc2c1c(C(=O)/C=C(\O)C(=O)O)cn2Cc1ccc(F)c(Cl)c1 | 0.04 | 0.12 | 0.43 | 74 | 31.7 |
| COc1cccc2c1c(C(=O)/C=C(\O)C(=O)O)cn2Cc1cccc(F)c1Cl | 5.24 | 12.7 | 0.36 | 18 | 6.5 |
| COc1cccc2c1c(C(=O)/C=C(\O)C(=O)O)cn2Cc1ccccc1Cl | 0.71 | 0.52 | 0.42 | 64 | 27 |
| CCOC(=O)/C(O)=C/C(=O)c1cn(Cc2ccc(F)cc2Cl)c2cccc(OC)c12 | 1.74 | 2.56 | 4.06 | 13 | 51.4 |
| COc1cccc2c1c(C(=O)/C=C(\O)C(=O)O)cn2Cc1ccc(F)cc1 |  |  |  | 70 | 41.1 |
| CCOC(=O)/C(O)=C/C(=O)c1cn(Cc2cc(F)cc(Cl)c2)c2cccc(OC)c12 | 1.3 | 3.17 | 4.27 | 14 | 58.2 |
| CCOC(=O)/C(O)=C/C(=O)c1cn(Cc2ccc(Cl)cc2)c2cccc(OC)c12 | 5.78 | 8.26 | 41.3 | 1 | 41.3 |
| CCOC(=O)/C(O)=C/C(=O)c1cn(Cc2ccc(Cl)cc2F)c2cccc(OC)c12 | 1.15 | 3.32 | > 17 | < 1 | 17 |
| COc1cccc2c1c(C(=O)/C=C(\O)C(=O)O)cn2Cc1ccc(Cl)cc1 | 1.02 | 0.59 | 20.6 | 2 | 33.5 |
| CCOC(=O)/C(O)=C/C(=O)c1cn(Cc2cc(Cl)ccc2F)c2cccc(OC)c12 | 1.61 | 0.89 | 18.1 | 1 | 18.1 |
